Test results from publication PMC11094418 (Clinical Cancer Research, 2024).

Tests used:
[1] = test system: HCT116 KRAS-mutant colorectal cancer xenograft model; assay: HCT116 xenograft in Balb/c nude mice; type: in vivo; details: 42 days
In short: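 Female Balb/c nude mice aged 6–9 weeks, inoculated subcutaneously with 5 million HCT116 cells and randomized at 100–150 mm3. Groups received vehicle, oral test compound (0.5% methylcellulose + 0.1% Tween80 suspension), an i.p. chemotherapy agent in saline, or the combination for 42 days. Tumor volume and body weight were measured twice weekly. Mean ± SEM, n=7–8/group.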

[2] = test system: DLD1 isogenic KRAS^WT/G13D (KRAS MUT) and KRAS^WT/− (KRAS WT) colorectal cancer cells; assay: proliferation assay, cell viability by CellTiterGlo; type: cell-based; details: 72 hours, Fig. 1A
[3] = test system: DLD1 isogenic KRAS^WT/G13D (KRAS MUT) and KRAS^WT/− (KRAS WT) colorectal cancer cells; assay: analysis of mitotic cells by flow cytometry; type: cell-based; details: 100 nmol/L, 24 hours, Fig. 1B
[4] = phase Ib safety: onvansertib-related AEs; type: in vivo, human; details: all dose levels
In short: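 Oral test compound was dose-escalated (3+3 design; 12, 15, 18 mg/m2) on days 1–5 and 15–19 of 28-day cycles. It was given with FOLFIRI and bevacizumab 5 mg/kg i.v. on days 1 and 15. Patients receiving ≥1 dose were evaluable. AEs were graded by NCI CTCAE v4.03, investigators assigned causality, and data were summarized descriptively.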

[5] = phase Ib pharmacokinetics, plasma, day 5 of cycle 1, LC/MS-MS; type: in vivo, human
In short: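 Oral test compound was given on days 1–5 and 15–19 of 28-day cycles with FOLFIRI/bevacizumab. Blood was drawn on cycle 1 day 5 at predose and at 1, 2, 3, 4, 8, 24, 48 and 72 h postdose. Plasma drug concentrations were measured by LC/MS-MS, and pharmacokinetic parameters were calculated from these.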

[6] = cited from earlier work

CCc1c2c(nc3ccc(OC(=O)N4CCC(N5CCCCC5)CC4)cc13)-c1cc3c(c(=O)n1C2)COC(=O)[C@]3(O)CC [irinotecan, reference compound]
tumor growth compared with the vehicle-treated group ([1]; intraperitoneally, 5 mg/kg, twice a week): significantly reduced tumor growth

CN1CCN(c2ccc(OC(F)(F)F)c(Nc3ncc4c(n3)-c3c(c(C(N)=O)nn3CCO)CC4)c2)CC1 [onvansertib]
cell death in DLD1 KRAS MUT cells compared with KRAS WT cells [2]: increased
mitotic arrest in DLD1 KRAS MUT cells compared with KRAS WT cells [3]: increased
tumor growth compared with the vehicle-treated group ([1]; oral, 45 mg/kg, daily): significantly reduced tumor growth
G3/G4 neutropenia, patients [4]: 28%
diarrhea, patients [4]: 50%
fatigue, patients [4]: 44%
nausea, patients [4]: 50%
number of onvansertib-related G3 or G4 AEs [4]: 15
vomiting, patients [4]: 22%
AUC0–24 ([5]; 12 mg/m^2, mean ± SD): 2,020 ± 880 ng/mL.hours
Cmax ([5]; 12 mg/m^2, mean ± SD): 163 ± 82 ng/mL
Tmax ([5]; 12 mg/m^2, mean ± SD): 5.29 ± 8.32 h
t1/2 ([5]; 12 mg/m^2, mean ± SD): 13.8 ± 2.1 h
AUC0–24 ([5]; 15 mg/m^2, mean ± SD): 1,520 ± 650 ng/mL.hours
Cmax ([5]; 15 mg/m^2, mean ± SD): 169 ± 64 ng/mL
Tmax ([5]; 15 mg/m^2, mean ± SD): 1.80 ± 0.84 h
t1/2 ([5]; 15 mg/m^2, mean ± SD): 13.9 ± 4.3 h
AUC0–24 ([5]; 18 mg/m^2, mean ± SD): 2,290 ± 730 ng/mL.hours
Cmax ([5]; 18 mg/m^2, mean ± SD): 191 ± 25 ng/mL
Tmax ([5]; 18 mg/m^2, mean ± SD): 2.40 ± 1.20 h
t1/2 ([5]; 18 mg/m^2, mean ± SD): 13.8 ± 2.3 h
terminal half-life in plasma ([5]; all dose levels): around 14 hours
human half-life ([6]; oral): approximately 24 hours
dose-limiting toxicities (DLT) ([6]; single agent, 6, 12, and 24 mg/m^2/day for 5 out of 21 days): no dose-limiting toxicities
